# Screening data as filed in PubChem BioAssay.
# NPY-Y1 antag: NPY-Y1 receptor antagonists, primary screen, cell-based; Neuropeptide Y receptor type 1 (Homo sapiens), P25929; HEK293-CNG Y1 cells, membrane potential fluorescence; NPY at EC95, then isoproterenol; inhibition, % at 3.6 µM; actives 1% (n = 200,000); AID 1040, 2008;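 active means inhibition above the campaign mean inhibition of all tested compounds plus 3 SD, cut at about 20% in these data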;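 further: 0% = DMSO wells given NPY plus isoproterenol and 100% = isoproterenol alone without NPY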
# Target sequence (P25929 whole entry, looked up): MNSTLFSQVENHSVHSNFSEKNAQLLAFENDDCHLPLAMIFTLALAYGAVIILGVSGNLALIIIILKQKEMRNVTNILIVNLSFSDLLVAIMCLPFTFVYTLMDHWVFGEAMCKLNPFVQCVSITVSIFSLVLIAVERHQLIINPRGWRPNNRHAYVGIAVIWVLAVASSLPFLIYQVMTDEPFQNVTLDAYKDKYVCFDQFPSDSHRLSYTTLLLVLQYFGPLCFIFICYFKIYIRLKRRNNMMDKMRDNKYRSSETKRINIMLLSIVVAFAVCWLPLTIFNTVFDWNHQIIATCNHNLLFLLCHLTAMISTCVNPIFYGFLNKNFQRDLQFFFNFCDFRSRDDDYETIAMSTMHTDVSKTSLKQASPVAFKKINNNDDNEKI
#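 Material: Y1- and CNG-channel-expressing HEK293 cells / Probe or stimulus: NPY 25 nM then isoproterenol 1 µM plus Ro 20-1724 25 µM / Doses: 3.6 µM single dose, DMSO 0.4% / Schedule: compound incubation 1 h at room temperature, readout 45 min post-stimulation / Signal: membrane potential fluorescence / Benchmarks: isoproterenol-only wells as full block versus NPY-plus-isoproterenol wells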
# NPY-Y2 antag: NPY-Y2 receptor antagonists, primary screen, cell-based; Neuropeptide Y receptor type 2 (Homo sapiens), P49146; NPY-Y2 expressing cells, antagonist mode; inhibition, % at 2.7 µM; actives 0.99% (n = 140,000);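 further: 0% = vehicle with agonist challenge and 100% = reference antagonist with challenge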
# NPY2 pot ag: NPY-Y2 potentiators or agonists, primary screen, cell-based. actives 0.45% (n = 220,000). Neuropeptide Y receptor type 2 (Homo sapiens), P49146. cells expressing NPY-Y2, potentiator/agonist read-out. activation, % at 3.6 µM. AID 1359, 2008; in the data active means activation above about 27%;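 further: cells stimulated with NPY near EC25 plus isoproterenol at EC100; 0% = vehicle plus submaximal agonist and 100% = vehicle plus saturating agonist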
# NPY1 pot ag: NPY-Y1 receptor potentiators or agonists, primary screen, cell-based; Neuropeptide Y receptor type 1 (Homo sapiens), P25929; NPY-Y1 expressing cells, potentiator/agonist activation; activation, % at 3.6 µM; actives 0.37% (n = 220,000); AID 1304, 2008; in the data active means activation above about 33%, passing the limit was not always enough;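 further: cells stimulated with NPY at EC10 then isoproterenol at EC100; 0% = low agonist plus stimulus and 100% = saturating agonist plus stimulus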
# EP2 mod: EP2 receptor modulators, cAMP readout, primary screen, cell-based, HTRF cAMP, PGE2 stimulation; Prostaglandin E2 receptor EP2 subtype (Homo sapiens), P43116; EP2-expressing cells, cAMP HTRF FRET, PGE2 co-stimulation; induction, % at 25 µM; actives 0.83% (n = 260,000); AID 940, 2007;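 active means compounds whose cAMP rise, as percent of the full-agonist control response, exceeds 60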;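 further: rat C6 glioma line stably carrying human EP2 under a CMV promoter; the protocol text gives 20 µM as final concentration; 100% = response of wells given 1 µM PGE2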
# PGE2 EP2 inh: human EP2 receptor antagonists, primary screen, TR-FRET cAMP, C6 glioma cells; C6 glioma cells expressing human EP2; cells stimulated with saturating PGE2; inhibition, % at 25 µM; actives 0.52% (n = 260,000); AID 1422, 2008;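 active means percent inhibition above 40 after rounding to a whole number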;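 further: rat C6 glioma host cells with rolipram phosphodiesterase inhibitor present; the protocol text gives 20 µM as final concentration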
# NPY1 antag conf: NPY-Y1 receptor antagonists, retest of hits, confirmation, HEK293-CNG cells, membrane potential fluorescence, triplicate; shares compounds with NPY-Y1 antag; actives 21% (n = 1,200); AID 1254, 2008; cAMP; NPY challenge against isoproterenol-raised cAMP; inhibition, % at 3.6 µM; in the data active means inhibition above about 20%;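 further: 0% = vehicle with agonist plus stimulus and 100% = stimulus alone without agonist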
# NPY2 antag ctr: NPY-Y2 receptor antagonists, selectivity check, confirmation, counter-screen for NPY-Y1 antagonist project, HEK293-CNG cells, membrane potential fluorescence, triplicate. shares compounds with NPY-Y1 antag. actives 28% (n = 1,200). antagonism; cells given NPY, then isoproterenol. inhibition, % at 3.6 µM;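 further: 0% = DMSO with agonist challenge and 100% = reference antagonist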
# Starred values were filed as active, the others as inactive; nt = not tested or not shown. Compounds with a hit are over-represented: about 2.8% of the library has one in this group of screens. Unless noted, no stated cut-off is given here; in the data, active means inhibition above about 17%; inactive means the rest.
SMILES,NPY-Y1 antag,NPY-Y2 antag,NPY2 pot ag,NPY1 pot ag,EP2 mod,PGE2 EP2 inh,NPY1 antag conf,NPY2 antag ctr
O=C(Nc1ccc(CN2CCOCC2)cc1)c1ccc(-c2ccc(Br)cc2)o1,31*,13,-39,-60,-1,37,12,21*
CCC(=O)N1CCN(c2ccc(NC(=O)COc3ccc(Cl)cc3Cl)cc2)CC1,nt,nt,nt,nt,-18,14,nt,nt
COc1cc(/C=C(\C#N)c2nc3ccccc3s2)cc([N+](=O)[O-])c1O,0,nt,13,17,-61,7,nt,nt
CCCC(OC(=O)CN1C(=O)COc2ccccc21)C(=O)NC1CCCC1 (stereo not drawn),24*,11,-20,2,5,nt,1,4
Cc1ccccc1CSCCNC(=O)CSCc1ccc([N+](=O)[O-])cc1,20*,6,-4,-19,-23,nt,2,8
CCOC(=O)c1cc(-c2ccc(C#N)cc2)nc2c1c(C)nn2CCC#N,2,3,4,-21,13,12,nt,nt
Cc1ccc(C(=O)CSc2nnc(COc3cccc(C)c3)o2)cc1,21*,13,-24,-43,-20,7,10,10
CCOc1ccccc1NC(=O)C(NCC1(N2CCCCC2)CCCCC1)c1ccccc1 (stereo not drawn),34*,nt,-13,-27,3,4,31*,30*
CN(C)C(=O)CSc1ccc(-c2ccc(F)cc2)nn1,nt,nt,nt,nt,-13,5,nt,nt
COc1ccccc1CCNC(=O)c1nc(-c2cccs2)no1,24*,nt,-18,-11,-60,9,8,5
CCN(CC1COc2ccccc2O1)C(=S)NCCCN(C)C (stereo not drawn),1,nt,3,-8,-16,-1,nt,nt
CCOC(=O)c1c(NC(=O)c2ccco2)sc2c1CCCC2,2,4,-1,6,20,11,nt,nt
COc1cccc(NC(=O)CN2CCN(c3ccccc3F)CC2)c1,22*,6,-15,-36,-21,10,6,6
CCOc1ccccc1NC(=O)c1sc(NC(=O)c2cccc(Cl)c2)c(C(=O)OC)c1C,nt,nt,nt,nt,1,20,nt,nt
Cc1ccc(-n2c(-c3ccccc3)c[n+]3c2CCc2ccccc2-3)c(C)c1,58*,nt,9,-24,-61,11,32*,15
Cc1ccc(-n2cc(CNCCCn3ccnc3C)c(-c3ccc(F)cc3)n2)cc1,28*,nt,-33,-20,-30,8,25*,35*
COc1ccccc1C1(NC(=O)c2ccc(N3CCCCS3(=O)=O)cc2)CCCC1,nt,nt,nt,nt,-20,14,nt,nt
Cc1cc(C)n(-c2nc(SCC(=O)O)c3c4c(sc3n2)COC(C)(C)C4)n1,nt,nt,-2,-7,-20,10,nt,nt
CCN1/C(=C/c2sc(-c3ccccc3C)c[n+]2C)Sc2ccccc21,40*,nt,21,-10,-43,16,28*,15
COc1ccc([C@@H]2C[C@H](C(=O)Nc3ccc(C(C)O)cc3)N(C)S(=O)(=O)N2)cc1OC (stereo partly drawn),nt,nt,nt,nt,5,nt,nt,nt
CCN(CC)CCCNc1nc2cc(OC)c(OC)cc2c2nc(-c3cccnc3)nn12,-1,4,-18,-14,-5,5,nt,nt
Cc1cc(C)c2[nH]c(=O)c(CN(C(=S)Nc3ccc(F)cc3)C3CCCCC3)cc2c1,nt,nt,nt,nt,-69,12,nt,nt
Fc1ccc(-c2nn3c(C4COc5ccccc5O4)nnc3s2)cc1 (stereo not drawn),21*,4,-11,-58,1,nt,11,11
Cc1ccc2cc(CN(Cc3ccco3)C(=O)Nc3ccc(Cl)cc3)c(=O)[nH]c2c1,nt,nt,nt,nt,-62,7,nt,nt
Cc1cccc(Oc2sc(C(=O)c3ccccc3)c(N)c2C#N)c1C,24*,9,2,-6,-20,nt,4,6
SMILES,NPY-Y1 antag,NPY-Y2 antag,NPY2 pot ag,NPY1 pot ag,EP2 mod,PGE2 EP2 inh,NPY1 antag conf,NPY2 antag ctr
CC(C)c1nc2sc3c(c2c2nnc(SCc4ccccn4)n12)CCCC3,nt,nt,nt,nt,-2,10,nt,nt
CCOC(=O)c1c(CSc2cccs2)n(C)c2cc(Br)c(O)c(CN(C)C)c12,59*,nt,-53,-60,-49,3,51*,48*
CCOc1ccc(C2C(C#N)=C(N)Oc3n[nH]c(C)c32)cc1OC (stereo not drawn),nt,nt,nt,nt,-2,8,nt,nt
Oc1ccccc1-c1cc(-c2ccco2)[nH]n1,-6,0,-1,12,-42,5,nt,nt
Cc1ccc(N)cc1NC(=O)C(C)Sc1nnc(COc2ccc3ccccc3c2)n1C (stereo not drawn),nt,nt,nt,nt,-42,12,nt,nt
N=C1C(c2nc3ccccc3s2)=C(O)CN1NC(=O)c1c[nH]c2ccccc12,28*,nt,16,18,14,7,26*,28*
C[C@H]1CC[C@H]2C(=O)N3[C@H](c4ccccc4Br)[C@@H](C)CC[C@H]3C(=O)N2[C@@H]1c1ccccc1Br,28*,12,17,-4,0,nt,20,9
CNc1cc(CS(=O)c2ccccc2)nc(-c2ccccc2)n1 (stereo not drawn),-2,7,20,15,-8,15,nt,nt
CCOC(=O)N1CCN(C(=O)CSCC(=O)Nc2nc(-c3ccc(OC)cc3)cs2)CC1,5,0,-1,-9,-13,14,nt,nt
COc1ccc(C(=O)n2c(-c3ccco3)nc3ccccc32)cc1,23*,7,-17,-30,2,17,8,14
CCCCCCn1c(CN2CCN(CCO)CC2)nc2c1c(=O)n(C)c(=O)n2C,4,-1,-6,-5,23,9,nt,nt
OC(CN1CCC(O)(c2ccc3c(c2)OCO3)CC1)c1ccccc1 (stereo not drawn),nt,nt,nt,nt,-20,1,nt,nt
O=c1c2ccccc2nc(-c2ccc(Br)cc2)n1Cc1ccccc1,24*,5,-33,-86,63*,9,21*,32*
O=C1COc2ccc(C(=O)COC(=O)c3ccco3)cc2N1,nt,nt,-3,8,16,9,nt,nt
